Calls of active or inactive are those of the source. The rule behind the calls is not given here.
Tests used:
[1] = Inhibition of Yersinia PTP
Summary of the method: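 Recombinant Yop51* enzyme; p-nitrophenyl phosphate at 0.5–4.0 mM in 0.05 M BISTRIS pH 6.5 with 100 mM NaCl, 0.05% Brij-35, 0.6 vol% DMSO, 0.4 mM EDTA and 1 mM DTT. Substrate and inhibitor were preincubated 5 min at 30 °C, then enzyme was added. Initial rates were read as p-nitrophenol A410 (ε 18,300 M⁻¹ cm⁻¹). Ki came from Lineweaver–Burk analysis at several inhibitor levels, reported as mean and standard deviation.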

[2] = target: Receptor-type tyrosine-protein phosphatase beta (Homo sapiens, UniProt P23467); assay: Inhibition of human recombinant PTPbeta
Summary of the method: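 Human recombinant PTPβ; 1 mM p-nitrophenyl phosphate preincubated 5 min at 30 °C with varying inhibitor concentrations in 0.05 M BISTRIS pH 7.0 with 100 mM NaCl, 0.05% Brij-35, 0.8 vol% DMSO and 1 mM diethylenetriamine pentaacetic acid. Enzyme was added to start the reaction and A410 was followed over time. IC50 is the concentration halving activity after 5 min. For competitive inhibition, Ki was taken as ½ IC50 at substrate equal to Km.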

[3] = Selectivity for human recombinant PTPbeta over Yersinia PTP
[4] = organism: Homo sapiens; assay: Inhibition of human PP1 at 50 uM

Receptor-type tyrosine-protein phosphatase beta, sequence (P23467 whole entry): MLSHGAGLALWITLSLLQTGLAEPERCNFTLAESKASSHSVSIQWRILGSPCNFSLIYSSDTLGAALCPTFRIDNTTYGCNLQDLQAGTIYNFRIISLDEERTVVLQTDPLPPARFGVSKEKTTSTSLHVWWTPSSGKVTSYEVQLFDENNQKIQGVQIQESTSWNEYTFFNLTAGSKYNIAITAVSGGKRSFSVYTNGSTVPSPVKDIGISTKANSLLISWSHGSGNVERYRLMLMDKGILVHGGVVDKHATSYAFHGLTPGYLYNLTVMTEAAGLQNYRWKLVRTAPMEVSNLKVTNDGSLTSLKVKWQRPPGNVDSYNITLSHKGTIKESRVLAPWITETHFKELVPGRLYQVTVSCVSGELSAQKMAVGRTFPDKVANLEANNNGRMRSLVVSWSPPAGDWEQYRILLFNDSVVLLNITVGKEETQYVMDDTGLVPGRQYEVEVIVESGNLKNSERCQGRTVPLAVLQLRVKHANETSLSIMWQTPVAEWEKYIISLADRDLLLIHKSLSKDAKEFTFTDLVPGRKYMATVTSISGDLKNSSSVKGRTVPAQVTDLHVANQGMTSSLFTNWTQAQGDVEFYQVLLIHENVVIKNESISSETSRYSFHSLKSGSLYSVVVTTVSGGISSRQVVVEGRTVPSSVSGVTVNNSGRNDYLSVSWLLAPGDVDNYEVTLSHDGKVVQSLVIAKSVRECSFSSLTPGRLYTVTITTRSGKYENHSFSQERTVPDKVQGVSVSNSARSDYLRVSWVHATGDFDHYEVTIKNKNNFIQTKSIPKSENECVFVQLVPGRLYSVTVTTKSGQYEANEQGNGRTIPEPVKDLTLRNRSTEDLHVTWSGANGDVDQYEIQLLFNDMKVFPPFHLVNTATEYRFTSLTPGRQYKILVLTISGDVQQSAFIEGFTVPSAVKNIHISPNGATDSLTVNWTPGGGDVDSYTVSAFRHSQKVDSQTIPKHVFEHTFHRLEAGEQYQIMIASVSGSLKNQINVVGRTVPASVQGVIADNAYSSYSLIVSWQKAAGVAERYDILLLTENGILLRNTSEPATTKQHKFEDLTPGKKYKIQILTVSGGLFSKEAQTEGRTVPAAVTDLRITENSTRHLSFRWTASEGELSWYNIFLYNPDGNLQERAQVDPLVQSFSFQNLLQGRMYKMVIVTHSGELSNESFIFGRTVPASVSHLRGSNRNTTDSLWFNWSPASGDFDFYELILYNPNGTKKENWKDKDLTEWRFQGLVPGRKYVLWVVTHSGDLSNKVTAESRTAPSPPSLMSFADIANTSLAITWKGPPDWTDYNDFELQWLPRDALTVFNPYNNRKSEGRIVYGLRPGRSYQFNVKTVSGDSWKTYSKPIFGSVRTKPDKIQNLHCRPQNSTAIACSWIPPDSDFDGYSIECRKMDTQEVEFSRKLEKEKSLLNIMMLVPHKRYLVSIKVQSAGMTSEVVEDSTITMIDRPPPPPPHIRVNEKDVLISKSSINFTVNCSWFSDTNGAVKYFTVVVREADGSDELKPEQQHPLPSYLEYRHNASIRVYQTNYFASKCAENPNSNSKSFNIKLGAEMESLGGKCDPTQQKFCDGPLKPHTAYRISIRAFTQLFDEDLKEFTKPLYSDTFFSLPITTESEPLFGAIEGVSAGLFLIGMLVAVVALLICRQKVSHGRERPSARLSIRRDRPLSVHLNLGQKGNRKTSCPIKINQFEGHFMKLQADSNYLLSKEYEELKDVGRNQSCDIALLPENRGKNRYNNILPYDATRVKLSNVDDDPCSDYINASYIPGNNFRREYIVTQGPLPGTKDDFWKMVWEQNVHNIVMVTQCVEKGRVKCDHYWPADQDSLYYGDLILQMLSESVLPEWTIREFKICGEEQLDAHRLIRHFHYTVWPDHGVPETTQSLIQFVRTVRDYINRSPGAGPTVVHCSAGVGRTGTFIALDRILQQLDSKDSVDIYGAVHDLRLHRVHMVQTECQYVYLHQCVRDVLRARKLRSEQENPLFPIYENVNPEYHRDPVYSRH

Work on `O=P(O)(O)Cc1cc2c(O)c(c1)Sc1cc(CP(=O)(O)O)cc(c1O)Sc1cc(CP(=O)(O)O)cc(c1O)Sc1cc(CP(=O)(O)O)cc(c1O)S2` yielded a Ki [1] of 0.22 µM, an IC50 [2] of 0.13 µM and a fold change (FC) [3] of 3. The Activity [4] was “inactive”.

Molecule `O=P(O)(O)C(c1ccc(O)cc1)P(=O)(O)O` has a Ki [1] of 570 µM.

Molecule `O=P(O)(O)C(c1cc2c(O)c(c1)Cc1cc(C(P(=O)(O)O)P(=O)(O)O)cc(c1O)Cc1cc(C(P(=O)(O)O)P(=O)(O)O)cc(c1O)Cc1cc(C(P(=O)(O)O)P(=O)(O)O)cc(c1O)C2)P(=O)(O)O` has a Ki [1] of 40 µM.

For `CCCOc1c2cccc1Cc1cc(C(P(=O)(O)O)P(=O)(O)O)cc(c1O)Cc1cccc(c1OCCC)Cc1cccc(c1O)C2`, the Ki [1] was 7.1 µM.

For `CCCOc1c2cccc1Cc1cc(C(P(=O)(O)O)P(=O)(O)O)cc(c1O)Cc1cccc(c1OCCC)Cc1cc(C(P(=O)(O)O)P(=O)(O)O)cc(c1O)C2`, the Ki [1] was 1.4 µM, the IC50 [2] was 32 µM and the Activity [4] was “inactive”.

With `O=P(O)(O)Cc1cc2c(O)c(c1)Cc1cc(CP(=O)(O)O)cc(c1O)Cc1cc(CP(=O)(O)O)cc(c1O)Cc1cc(CP(=O)(O)O)cc(c1O)C2` the Ki [1] was 0.92 µM, the IC50 [2] was 3.8 µM and the Activity [4] was “inactive”.

Reference: ChEMBL document CHEMBL1153248, “Inhibition of Yersinia protein tyrosine phosphatase by phosphonate derivatives of calixarenes” (Bioorg Med Chem Lett, 2010)
